# Assay results published in the array DNA melting data of Ke et al. (doi:10.1101/2024.01.08.574731).
# How the values were obtained:
# [1] = melting temperature; fluorescence melt of hairpins on a sequencing array, two-state fit, raised by 9.35 °C to match UV melts; conditions: sodium 0.088 M
# Summary of the method: (§1)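 Cy3 fluorescence of library hairpins on a sequenced MiSeq flow cell, with annealed Cy3 and quencher oligos, was imaged in 50 mM Na-HEPES pH 8.0, 25 mM NaCl in 2.5 °C steps up to 60 °C. Signals were normalised to pre-quench Cy3 and to control variants. Melting temperature and folding enthalpy came from bootstrapped two-state fits, inverse-variance combined over four replicates. Fitted temperatures were raised by 9.35 °C to match UV melts.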
# [2] = folding enthalpy; higher = less favourable; fluorescence melt of hairpins on a sequencing array, two-state fit; conditions: sodium 0.088 M
# Summary of the method: as §1
Sequence,Tm [1],folding enthalpy [2]
GATGGCCCGAAAGGGATC (((..(((....)))))),34.3 °C,-11 kcal/mol
GTCTAGGGAAACCCAGAC ((((.((....)).)))),40.9 °C,-30.1 kcal/mol
GATCAAGAATTGATC ((((((...)))))),51.9 °C,-34.6 kcal/mol
GCTAGCGCGAAAGCGAGC (((..(((....)))))),44.9 °C,-12.9 kcal/mol
GGATGTGAAAACATCC ((((((....)))))),58.5 °C,-38.3 kcal/mol
GAGTTGGGAAACTGACTC ((((..(....)..)))),34.4 °C,-26.7 kcal/mol
GATCGGTTGTCCGATC ((((((....)))))),57.1 °C,-33.8 kcal/mol
GATCCGGTGGCGGATC ((((((....)))))),56.5 °C,-31.4 kcal/mol
GATCACCGTTGTGATC ((((((....)))))),55.4 °C,-39.8 kcal/mol
GCGCCGACGAAAGTCCGC (((..(((....)))))),50 °C,-19.8 kcal/mol
GGTCCTCCGAAAGGAACC (((..(((....)))))),32.9 °C,-13 kcal/mol
GCGCCATCGAAAGATCGC (((..(((....)))))),42.5 °C,-24.3 kcal/mol
GCCAGGCGAAAGCCTAGC ((.((((....)))).)),51.4 °C,-15.7 kcal/mol
GCCAAGCGAAAGCCTTGC ((.(.((....)).).)),33.9 °C,-13.6 kcal/mol
GGGACCGAAAGGTCTCCC ((((((....)))..))),51.9 °C,-11.7 kcal/mol
GATCGGCGGACCGATC ((((((....)))))),57.2 °C,-38.8 kcal/mol
GTTTCTCCGAAAGGAAAC (((..(((....)))))),33 °C,-14.8 kcal/mol
GACCCCGAAAGGGTTGTC ((((((....)))..))),43.4 °C,-14.4 kcal/mol
GAGTCGACGAAAGTCCTC (((..(((....)))))),26.6 °C,-9.8 kcal/mol
GGGGTCGGAAACGATCCC (((.(((....))).))),59.7 °C,-48.4 kcal/mol
GTTGTGGGAAACCATGAC ((..(((....)))..)),34.7 °C,-30.4 kcal/mol
GAAGAACGAAAGTTATTC (((.(((....))).))),42.5 °C,-31.6 kcal/mol
GAGCCCGGAAACAGGCCC (.(((.(....).))).),27.1 °C,-8.46 kcal/mol

Sequence,Tm [1],folding enthalpy [2]
GATCGTGGTAACGATC ((((((....)))))),66.1 °C,-39.2 kcal/mol
GCGAGTCCGAAAGGACGC (((..(((....)))))),53 °C,-9.26 kcal/mol
GCACCCGGAAACAGGTGC (((((.(....).))))),52.4 °C,-34.6 kcal/mol
GAACCGCGAAAGCGTTTC (((.(((....))).))),42.3 °C,-20.5 kcal/mol
GGCATAGGAAACTGTGCC ((((.((....)).)))),53.7 °C,-45.3 kcal/mol
GGCCACGAAAGTGGAGCC ((((((....)))..))),53.9 °C,-15.5 kcal/mol
GCAAATCGAAAGATATGC (((.(((....))).))),45.1 °C,-29.4 kcal/mol
GCAGAAGGAAACTTCTGC (((((((....))))))),60.7 °C,-44.4 kcal/mol
GTGAGTGGAAACATTCGC (.((.((....)).)).),33.4 °C,-16.4 kcal/mol
GATCAACAACTTGATC ((((((....)))))),38.4 °C,-35.1 kcal/mol
GCGGTTGGAAACAACCAC (.(((((....))))).),44.8 °C,-14.8 kcal/mol
GATCGTGCGGACGATC ((((((....)))))),54.4 °C,-38.6 kcal/mol
GATCGGTCTGCCGATC ((((((....)))))),62.1 °C,-41.8 kcal/mol
GCTTGTGCGAAAGCAAGC (((..(((....)))))),46.5 °C,-22.9 kcal/mol
GTGTGCGAAAGCATGCAC ((((((....)))..))),45.1 °C,-16.1 kcal/mol
GTCAGGGGAAACCTTGAC ((((.((....)).)))),47.2 °C,-28.1 kcal/mol
GACGACGAAAGTCGAGTC ((((((....)))..))),39.7 °C,-10.5 kcal/mol
GCTGGCGAAAGCCGTAGC ((((((....)))..))),58.9 °C,-13.9 kcal/mol
GCAGTGCGAAAGCCCAGC ((.(.((....)).).)),38 °C,-15.4 kcal/mol
GCTGTCGAAAGACTCAGC ((((((....)))..))),40.5 °C,-18.7 kcal/mol
GCGTTGCGAAAGCTCCGC (((..((....))..))),54.6 °C,-17.9 kcal/mol
GCCTGTTCGAAAGAAGGC (((..(((....)))))),38.8 °C,-25.6 kcal/mol
CGGGTGCGGAAACGCCCG (((..(((....)))))),55.7 °C,-23.4 kcal/mol
